# Assay results reported in paper PMC10450003 (Clinical Pharmacokinetics, 2023).
# Where two headings read alike, the source gives them in different places.
# Experiments:
# [1] = type: in vivo, human; conditions: for total radioactivity in whole blood lower than that in plasma: based on mean Cmax and AUCinf; for time to maximum concentration (post-dose): single IV bolus
# In short: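 Six healthy and six HD adult males received one 1 mL IV bolus of [14C]-labelled test compound in 0.9% NaCl: 100 μCi, about 200 μg, 1.7–3.0 μg/kg. HD subjects were dosed via the dialysis port after the last weekly dialysis. Plasma aliquots were counted by LSC; whole blood was combusted in an oxidizer before LSC. Results were converted to ng-eq. Noncompartmental analysis used actual sample times and dose: Cmax, tmax, AUClast, AUCinf, t1/2, CL, Vz.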
# [2] = Mass balance: recovery of radioactive dose in urine, feces and dialysate; type: in vivo, human; conditions: subjects on hemodialysis; sum of all dialysis treatments (3 times per week, 4 h); total radioactivity (LSC); mean, n = 6
# [3] = Metabolite profiling in pooled fecal homogenate; type: in vivo, human; conditions: subjects on hemodialysis
# [4] = Safety: adverse events in the phase 1 study; type: in vivo, human
# [5] = tested on: CYP1A2, CYP2C19, CYP2C8, CYP2C9, CYP2D6, or CYP3A; conditions: human hepatic microsomes or in vitro hepatocytes; cited from earlier work
# [6] = tested on: other receptors, ion channels, or transporters; conditions: other than kappa-opioid receptor; cited from earlier work
# [7] = cited from earlier work
compound,measurement,setting,value
"CC(C)C[C@@H](NC(=O)[C@@H](Cc1ccccc1)NC(=O)[C@H](N)Cc1ccccc1)C(=O)N[C@H](CCCCN)C(=O)N1CCC(N)(C(=O)O)CC1 [Difelikefalin, 4-amino-1-[(2R)-6-amino-2-[[(2R)-2-[[(2R)-2-[[(2R)-2-amino-3-phenylpropanoyl]amino]-3-phenylpropanoyl]amino]-4-methylpentanoyl]amino]hexanoyl]piperidine-4-carboxylic acid]",total radioactivity in whole blood lower than that in plasma,[1]; healthy subjects,~45%
same,time to maximum concentration (post-dose),"[1]; healthy subjects, plasma total radioactivity",5 min
same,"mean AUC, subjects on HD versus healthy subjects","[1]; plasma total radioactivity, ratio of mean AUC, HD higher",approximately 11 fold
same,total radioactivity in whole blood lower than that in plasma,[1]; subjects on hemodialysis,approximately 38%
same,time to maximum concentration (post-dose),"[1]; subjects on hemodialysis, plasma total radioactivity",5 min
same,Percent of dose recovered in dialysate,[2],19.5%
same,share of total radioactivity excreted in feces recovered as unchanged difelikefalin,[3],84.8%
same,TEAEs considered by the investigator unrelated to study treatment,[4]; all 12 participants,17 of 24
same,subjects reporting treatment-emergent AEs (TEAEs),"[4]; healthy subjects, of n = 6",three of the six
same,metabolism by cytochrome P450 (CYP) enzymes,[5],not metabolized
same,"activity at other receptors, ion channels, or transporters",[6],"no activity at other receptors, ion channels, or transporters"
same,"abuse potential, physical dependence, respiratory depression",[7],"no abuse potential, no physical dependence, and no respiratory depression effects"
